{"source": "ChEMBL document CHEMBL2069278", "about": "“Novel substituted benzothiophene and thienothiophene carboxanilides and quinolones: synthesis, photochemical synthesis, DNA-binding properties, antitumor evaluation and 3D-derived QSAR analysis” (J Med Chem, 2012)", "note": "Active and inactive are the calls of the source. No cut-off for these calls is given here.", "data": [{"system": "MOLT-4", "experiment": "Cytotoxicity against human MOLT4 cells after 72 hrs by MTT assay", "type": "functional, cell-based", "details": "MOLT-4, 72 h", "how_it_was_run": "(§1)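 Cells seeded on day 0 at 1 × 10^4 to 3 × 10^4 cells/mL (adherent lines in DMEM, MOLT-4 in suspension in RPMI, 10% FBS, 37 °C, 5% CO2); 10-fold dilutions 10−8–10−4 M for 72 h; MTT, OD 570 nm; percentage growth versus time-zero and control; IC50 by linear regression; quadruplicate, at least two experiments.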", "units": {"IC50": "nM"}, "values": [{"smiles": "CCOC(=O)c1ccc2c(Cl)c(C(=O)Nc3ccc(C(=O)NCCCN(C)C)cc3)sc2c1", "IC50": 2000}, {"smiles": "O=C(Nc1ccccc1)c1sc2cc(C3=NCCN3)ccc2c1Cl", "IC50": 2000}, {"smiles": "Cn1c(=O)c2sc3cc(C#N)ccc3c2c2ccccc21", "IC50": "≥ 10000"}, {"smiles": "CN(C)CCCNC(=O)c1ccc(NC(=O)c2sc3cc([N+](=O)[O-])ccc3c2Cl)cc1", "IC50": 2000}, {"smiles": "CN(C)CCCNC(=O)c1ccc(NC(=O)c2sc3cc(Br)ccc3c2Cl)cc1", "IC50": 2000}]}, {"system": "HCT-116", "experiment": "Cytotoxicity against human HCT116 cells after 72 hrs by MTT assay", "type": "functional, cell-based", "details": "HCT-116, 72 h", "how_it_was_run": "as §1", "units": {"IC50": "nM"}, "values": [{"smiles": "CCOC(=O)c1ccc2c(Cl)c(C(=O)Nc3ccc(C(=O)NCCCN(C)C)cc3)sc2c1", "IC50": 3000}, {"smiles": "O=C(Nc1ccccc1)c1sc2cc(C3=NCCN3)ccc2c1Cl", "IC50": 2800}, {"smiles": "Cn1c(=O)c2sc3cc(C#N)ccc3c2c2ccccc21", "IC50": "> 10000"}, {"smiles": "CN(C)CCCNC(=O)c1ccc(NC(=O)c2sc3cc([N+](=O)[O-])ccc3c2Cl)cc1", "IC50": 2000}, {"smiles": "CN(C)CCCNC(=O)c1ccc(NC(=O)c2sc3cc(Br)ccc3c2Cl)cc1", "IC50": 2000}]}, {"system": "SW-620", "experiment": "Cytotoxicity against human SW620 cells after 72 hrs by MTT assay", "type": "functional, cell-based", "details": "SW-620, 72 h", "how_it_was_run": "as §1", "units": {"IC50": "nM"}, "values": [{"smiles": "CCOC(=O)c1ccc2c(Cl)c(C(=O)Nc3ccc(C(=O)NCCCN(C)C)cc3)sc2c1", "IC50": 2000}, {"smiles": "O=C(Nc1ccccc1)c1sc2cc(C3=NCCN3)ccc2c1Cl", "IC50": 1300}, {"smiles": "Cn1c(=O)c2sc3cc(C#N)ccc3c2c2ccccc21", "IC50": "> 10000"}, {"smiles": "CN(C)CCCNC(=O)c1ccc(NC(=O)c2sc3cc([N+](=O)[O-])ccc3c2Cl)cc1", "IC50": 1000}, {"smiles": "CN(C)CCCNC(=O)c1ccc(NC(=O)c2sc3cc(Br)ccc3c2Cl)cc1", "IC50": 2000}]}, {"system": "MCF7", "experiment": "Cytotoxicity against human MCF7 cells after 72 hrs by MTT assay", "type": "functional, cell-based", "details": "MCF7, 72 h", "how_it_was_run": "as §1", "units": {"IC50": "nM"}, "values": [{"smiles": "CCOC(=O)c1ccc2c(Cl)c(C(=O)Nc3ccc(C(=O)NCCCN(C)C)cc3)sc2c1", "IC50": 5000}, {"smiles": "O=C(Nc1ccccc1)c1sc2cc(C3=NCCN3)ccc2c1Cl", "IC50": 2000}, {"smiles": "Cn1c(=O)c2sc3cc(C#N)ccc3c2c2ccccc21", "IC50": "> 10000"}, {"smiles": "CN(C)CCCNC(=O)c1ccc(NC(=O)c2sc3cc([N+](=O)[O-])ccc3c2Cl)cc1", "IC50": 2000}, {"smiles": "CN(C)CCCNC(=O)c1ccc(NC(=O)c2sc3cc(Br)ccc3c2Cl)cc1", "IC50": 2000}]}, {"system": "NCI-H460", "experiment": "Cytotoxicity against human H460 cells after 72 hrs by MTT assay", "type": "functional, cell-based", "details": "NCI-H460, 72 h", "how_it_was_run": "as §1", "units": {"IC50": "nM"}, "values": [{"smiles": "CCOC(=O)c1ccc2c(Cl)c(C(=O)Nc3ccc(C(=O)NCCCN(C)C)cc3)sc2c1", "IC50": 2000}, {"smiles": "O=C(Nc1ccccc1)c1sc2cc(C3=NCCN3)ccc2c1Cl", "IC50": 1400}, {"smiles": "Cn1c(=O)c2sc3cc(C#N)ccc3c2c2ccccc21", "IC50": "> 10000"}, {"smiles": "CN(C)CCCNC(=O)c1ccc(NC(=O)c2sc3cc([N+](=O)[O-])ccc3c2Cl)cc1", "IC50": 2000}, {"smiles": "CN(C)CCCNC(=O)c1ccc(NC(=O)c2sc3cc(Br)ccc3c2Cl)cc1", "IC50": 2000}]}, {"system": "Nucleic Acid", "experiment": "Binding affinity to calf thymus DNA assessed as DNA intercalation at 50 uM by circular dichroism spectra analysis", "type": "nucleic-acid assay", "details": "Bos taurus", "how_it_was_run": "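CD: 50 μM compound with 200 μM CT-DNA in BPE buffer, alone or plus 10 or 100 mM NaCl; spectra 480–230 nm, 10 mm quartz cell, 20 °C; compound without DNA as control for intrinsic CD.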", "values": [{"smiles": "O=C(Nc1ccccc1)c1sc2cc(C3=NCCN3)ccc2c1Cl", "Activity": "inactive"}]}, {"system": "Nucleic Acid", "experiment": "Binding affinity to radiolabeled Pvu2 DNA after 15 mins by Dnase1 footprinting assay", "type": "nucleic-acid assay", "details": "not given", "how_it_was_run": "(§2)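 265 bp EcoRI/PvuII pBluescript fragment, 3′-end labeled with α-[32P]dATP by Klenow. Compounds at increasing concentrations pre-equilibrated with DNA 15 min at 37 °C, then DNase I (final 0.002 unit/mL) in 20 mM NaCl, 2 mM MgCl2, 2 mM MnCl2, pH 7.3, 4 min digestion; products resolved on denaturing 8% polyacrylamide/8 M urea gel, G-track for base positions.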", "values": [{"smiles": "O=C(Nc1ccccc1)c1sc2cc(C3=NCCN3)ccc2c1Cl", "Activity": "Active"}]}, {"target": "DNA topoisomerase 2-alpha (Homo sapiens) (UniProt P11388)", "sequence (P11388 whole entry)": "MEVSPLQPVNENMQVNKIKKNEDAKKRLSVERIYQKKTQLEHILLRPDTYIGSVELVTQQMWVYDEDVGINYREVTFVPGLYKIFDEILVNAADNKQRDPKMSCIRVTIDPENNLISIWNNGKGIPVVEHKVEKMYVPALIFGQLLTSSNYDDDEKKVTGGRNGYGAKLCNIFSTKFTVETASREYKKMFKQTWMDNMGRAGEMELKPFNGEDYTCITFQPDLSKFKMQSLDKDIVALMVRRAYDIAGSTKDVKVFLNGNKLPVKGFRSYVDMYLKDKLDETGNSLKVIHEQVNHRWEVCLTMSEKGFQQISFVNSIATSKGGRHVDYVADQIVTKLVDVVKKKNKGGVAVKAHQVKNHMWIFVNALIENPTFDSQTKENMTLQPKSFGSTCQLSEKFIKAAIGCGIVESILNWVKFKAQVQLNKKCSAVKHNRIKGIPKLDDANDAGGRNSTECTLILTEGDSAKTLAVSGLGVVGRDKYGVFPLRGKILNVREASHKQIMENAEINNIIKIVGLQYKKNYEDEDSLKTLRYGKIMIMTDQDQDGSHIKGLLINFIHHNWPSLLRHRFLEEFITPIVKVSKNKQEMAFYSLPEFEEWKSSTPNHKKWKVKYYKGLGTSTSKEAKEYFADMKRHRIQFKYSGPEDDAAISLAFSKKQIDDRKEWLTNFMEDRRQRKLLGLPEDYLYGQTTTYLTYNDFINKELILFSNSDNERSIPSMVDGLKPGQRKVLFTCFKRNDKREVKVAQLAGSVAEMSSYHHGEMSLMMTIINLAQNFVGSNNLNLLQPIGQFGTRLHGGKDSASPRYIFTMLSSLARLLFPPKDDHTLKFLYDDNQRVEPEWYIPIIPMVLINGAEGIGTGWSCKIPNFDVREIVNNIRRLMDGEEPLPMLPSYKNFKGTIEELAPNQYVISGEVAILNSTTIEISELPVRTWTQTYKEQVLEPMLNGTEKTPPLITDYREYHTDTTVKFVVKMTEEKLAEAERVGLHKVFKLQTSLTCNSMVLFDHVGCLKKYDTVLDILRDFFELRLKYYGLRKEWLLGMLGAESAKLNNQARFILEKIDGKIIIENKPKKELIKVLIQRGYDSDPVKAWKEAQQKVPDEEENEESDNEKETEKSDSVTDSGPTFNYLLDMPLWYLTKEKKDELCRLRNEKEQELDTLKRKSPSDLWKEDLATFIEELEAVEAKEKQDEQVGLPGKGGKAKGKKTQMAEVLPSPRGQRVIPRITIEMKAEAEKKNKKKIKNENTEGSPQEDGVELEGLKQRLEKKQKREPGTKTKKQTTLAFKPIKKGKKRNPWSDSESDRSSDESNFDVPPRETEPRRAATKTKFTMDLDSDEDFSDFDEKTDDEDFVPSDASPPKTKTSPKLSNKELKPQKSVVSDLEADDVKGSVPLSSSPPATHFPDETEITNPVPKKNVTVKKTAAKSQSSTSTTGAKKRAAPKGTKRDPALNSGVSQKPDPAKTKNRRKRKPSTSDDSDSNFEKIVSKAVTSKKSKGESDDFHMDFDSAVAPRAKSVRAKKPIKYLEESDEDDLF", "experiment": "Inhibition of human topoisomerase 2-mediated DNA cleavage at 50 uM incubated for 45 mins followed by enzyme addition measured after 30 mins by agarose gel electrophoresis", "details": "not given", "how_it_was_run": "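Compounds (50 μM) incubated with 350 ng supercoiled pUC19 before topoisomerase II addition; gel quantified for percentage poisoning normalized to etoposide at the same concentration.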", "values": [{"smiles": "O=C(Nc1ccccc1)c1sc2cc(C3=NCCN3)ccc2c1Cl", "inhibition": "Active"}]}, {"system": "Nucleic Acid", "experiment": "Binding affinity to AT rich site of Pvu2 DNA by densitometric analysis", "type": "nucleic-acid assay", "details": "not given", "how_it_was_run": "as §2", "values": [{"smiles": "O=C(Nc1ccccc1)c1sc2cc(C3=NCCN3)ccc2c1Cl", "Activity": "inactive"}]}, {"system": "Nucleic Acid", "experiment": "Binding affinity to calf thymus DNA assessed as change in melting temperature at drug/base pair ratio of 0.25 by UV-visible spectrophotometric analysis", "type": "nucleic-acid assay", "details": "Bos taurus", "how_it_was_run": "(§3)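 Melting: 20 μM CT-DNA or poly(dAdT)2 alone or with compound (drug/base pair ratio 0.01−0.5) in BPE buffer (6 mM Na2HPO4, 2 mM NaH2PO4, 1 mM EDTA, pH 7.1); A260 read each minute from 20 to 100 °C at 1 °C/min; Tm from midpoint of hyperchromic transition (first-derivative plots); ΔTm = Tm[drug+DNA] − Tm[DNA alone].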", "units": {"ΔTm": "°C"}, "values": [{"smiles": "O=C(Nc1ccccc1)c1sc2cc(C3=NCCN3)ccc2c1Cl", "ΔTm": 3}]}, {"system": "Nucleic Acid", "experiment": "Binding affinity to calf thymus DNA assessed as change in melting temperature at drug/base pair ratio of 0.5 by UV-visible spectrophotometric analysis", "type": "nucleic-acid assay", "details": "Bos taurus", "how_it_was_run": "as §3", "units": {"ΔTm": "°C"}, "values": [{"smiles": "O=C(Nc1ccccc1)c1sc2cc(C3=NCCN3)ccc2c1Cl", "ΔTm": 3.8}]}, {"target": "T1, DNA topoisomerase 1 (Homo sapiens) (UniProt P11387)", "T1 sequence (whole entry)": "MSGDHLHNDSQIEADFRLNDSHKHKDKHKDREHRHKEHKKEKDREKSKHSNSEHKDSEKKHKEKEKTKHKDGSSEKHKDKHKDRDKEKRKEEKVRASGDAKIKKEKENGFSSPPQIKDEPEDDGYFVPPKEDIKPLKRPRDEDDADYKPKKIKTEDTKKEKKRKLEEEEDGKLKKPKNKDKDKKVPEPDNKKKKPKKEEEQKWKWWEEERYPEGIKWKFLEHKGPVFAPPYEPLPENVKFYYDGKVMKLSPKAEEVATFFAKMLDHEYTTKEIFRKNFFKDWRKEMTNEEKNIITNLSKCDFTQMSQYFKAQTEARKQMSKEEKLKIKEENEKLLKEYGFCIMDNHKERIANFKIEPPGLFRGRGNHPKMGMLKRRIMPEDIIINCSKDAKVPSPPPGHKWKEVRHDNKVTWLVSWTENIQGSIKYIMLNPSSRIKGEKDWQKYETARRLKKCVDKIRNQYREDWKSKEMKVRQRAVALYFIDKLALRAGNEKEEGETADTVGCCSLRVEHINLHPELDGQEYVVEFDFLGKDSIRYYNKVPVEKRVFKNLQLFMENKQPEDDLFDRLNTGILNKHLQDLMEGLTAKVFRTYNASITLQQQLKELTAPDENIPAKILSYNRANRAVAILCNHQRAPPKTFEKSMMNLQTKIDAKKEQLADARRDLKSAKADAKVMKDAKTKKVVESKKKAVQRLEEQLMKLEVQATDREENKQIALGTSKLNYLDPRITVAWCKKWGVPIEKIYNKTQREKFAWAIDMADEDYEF", "experiment": "Inhibition of human topoisomerase 1-mediated supercoiled pUC19 plasmid DNA relaxation at 50 uM incubated for 45 mins followed by enzyme addition measured after 30 mins by agarose gel electrophoresis", "details": "not given", "how_it_was_run": "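Graded compound concentrations preincubated with supercoiled pUC19, then 4 units human topoisomerase I, 37 °C for 45 min in relaxation buffer; stopped with 0.25% SDS and 250 μg/mL proteinase K, 30 min at 50 °C; 1% agarose gel without ethidium bromide, 2 h at 120 V in TBE, then stained with ethidium bromide.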", "values": [{"smiles": "O=C(Nc1ccccc1)c1sc2cc(C3=NCCN3)ccc2c1Cl", "inhibition": "Active"}]}]}
